Measurements published in ChEMBL document CHEMBL3525918, “Utility of drug depletion-time profiles in isolated hepatocytes for accessing hepatic uptake clearance: identifying rate-limiting steps and role of passive processes” (Drug Metab Dispos, 2012).

Tests used:
[1] = Drug metabolism in Sprague-Dawley rat hepatocytes assessed per 10^6 cells at 0.1 to 10 uM up to 90 mins by media-loss method; type: ADME, cell-based, Hepatocyte
Method in brief: (§1)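 Freshly isolated rat hepatocytes (collagenase perfusion, >85% viable, three preparations), incubated with drug at final 0.1–10 µM at 37°C, 0.1–1 x 10^6 cells/mL, 0.5% methanol, alongside the whole-matrix assay. At time points up to 90 min the incubation was centrifuged 30 sec at 7000g, and the supernatant medium was snap-frozen and analysed by LC-MS/MS. Loss of drug from the medium was fitted mono- or biexponentially.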

[2] = Drug metabolism in Sprague-Dawley rat hepatocytes assessed per 10^6 cells at 0.1 to 10 uM up to 90 mins by conventional assay; type: ADME, cell-based, Hepatocyte
Method in brief: (§2)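 Fresh rat hepatocytes from collagenase perfusion (viability >85%), three independent preparations. Drug at final 0.1–10 µM in Williams' medium E, 0.5% methanol, preincubated 5 min at 37°C, then mixed with hepatocytes (final 0.1–1 x 10^6 cells/mL) and shaken at 37°C. Ten time points up to 90 min, terminated by snap-freezing the whole cell-plus-medium matrix. LC-MS/MS quantitation; mono- or biexponential depletion fit gives kdep.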

[3] = (§3) Apparent intrinsic clearance in Sprague-Dawley rat hepatocytes assessed per 10^6 cells at 0.1 to 10 uM up to 90 mins by media-loss method; type: ADME, cell-based, Hepatocyte; conditions: Sprague-Dawley, read-out: CLH(app); method in brief: as §1
[4] = Apparent intrinsic clearance in Sprague-Dawley rat hepatocytes assessed per 10^6 cells at 0.1 to 10 uM up to 90 mins by conventional assay; type: ADME, cell-based, Hepatocyte; conditions: read-out: CLH(app); method in brief: as §2
Hepatocyte = assay: as §3; type: ADME, cell-based; conditions: 1.5 h, 10 µM; method in brief: as §1

Structure (SMILES) | Km at 1.5 h, up to 10 µM [1] [µM] | Km at 1.5 h, up to 10 µM [2] [µM] | hepatocyte CLint at up to 10 µM [3] [µL/min/1e6 cells] | hepatocyte CLint at up to 10 µM [4] [µL/min/1e6 cells] | CLH(app) (Hepatocyte) [uL/min/10^6cells]
CC(C)c1c(C(=O)Nc2ccccc2)c(-c2ccccc2)c(-c2ccc(F)cc2)n1CC[C@@H](O)C[C@@H](O)CC(=O)O [ATORVASTATIN] | 0.43 | 1.3 |  |  | 
CC[C@H]1OC(=O)[C@H](C)[C@@H](O[C@H]2C[C@@](C)(OC)[C@@H](O)[C@H](C)O2)[C@H](C)[C@@H](O[C@@H]2O[C@H](C)C[C@H](N(C)C)[C@H]2O)[C@](C)(OC)C[C@@H](C)C(=O)[C@H](C)[C@@H](O)[C@]1(C)O [CLARITHROMYCIN] |  |  | 68 | 46 | 
CC[C@H]1OC(=O)[C@H](C)[C@@H](O[C@H]2C[C@@](C)(OC)[C@@H](O)[C@H](C)O2)[C@H](C)[C@@H](O[C@@H]2O[C@H](C)C[C@H](N(C)C)[C@H]2O)[C@](C)(O)C[C@@H](C)C(=O)[C@H](C)[C@@H](O)[C@]1(C)O [ERYTHROMYCIN] | 5.5 | 3.5 | 35 | 26 | 
CC(C)(C(=O)O)c1ccc(C(O)CCCN2CCC(C(O)(c3ccccc3)c3ccccc3)CC2)cc1 (stereo unspecified) [FEXOFENADINE] |  | 4.7 |  |  | 
O=C(O)C[C@H](O)C[C@H](O)/C=C/c1c(C2CC2)nc2ccccc2c1-c1ccc(F)cc1 [PITAVASTATIN] | 13 |  |  | 7.1 | 1705
CCOc1cc(CC(=O)N[C@@H](CC(C)C)c2ccccc2N2CCCCC2)ccc1C(=O)O [REPAGLINIDE] |  |  | 49.3 | 49.9 | 
CC(C)c1nc(N(C)S(C)(=O)=O)nc(-c2ccc(F)cc2)c1/C=C/[C@@H](O)C[C@@H](O)CC(=O)O [ROSUVASTATIN] |  |  | 1660 | 3.3 | 
